How the values were obtained:
[1] = Lipophilicity, log P of the compound; assay type: physicochemical; conditions: octanol/water
Outline: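 Octanol–PBS partition (log Poct/PBS) measured on the N-11C-labeled radiotracers.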

Mus musculus = assay: Ratio of drug uptake in iv dosed Balb/C mouse brain at 2 to 30 mins; assay type: ADME, organism-based; conditions: in vivo
Outline: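 Wild-type mice received the 11C-labeled tracers i.v. Brain uptake was measured as %ID/g at 2 and 30 min post-injection, and the 2 min/30 min ratio was taken. Means ± sd, n = 4-5.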

Plasma = assay: Metabolic stability in Balb/C mouse plasma assessed as radioactivity; assay type: ADME, cell-free
[2] = Displacement of [3H]PIB from human A-beta-40 peptide
Outline: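 Competition binding against [3H]PIB using precipitated synthetic Aβ(1-40) peptide aggregates. Ki derived from competition data.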

Row | Compound | logP [1] | Ratio (Mus musculus) | t1/2 (Plasma) | Ki [2]
1 | [11CH3]Nc1ccc(-c2nc3cc(F)ccc3s2)cc1 | 3.27 | 2.5 | 6.8 min | 12.4 nM
2 | Cc1cc(-c2nc3cc(F)ccc3s2)ccc1N[11CH3] | 2.93 | 6.3 | 14.3 min | 8.4 nM
3 | Cc1cc(-c2nc3ccccc3s2)ccc1N[11CH3] | 3.36 | 2.8 | 7.5 min | 4.4 nM
4 | [11CH3]Nc1ccc(-c2nc3ccccc3s2)cc1F | 3.05 | 3.1 | 8.4 min | 6.8 nM

Now those with a lower Ki [2], led by results:

Row | logP [1] | Ratio (Mus musculus) | t1/2 (Plasma) | Ki [2] | Compound
5 | 4.18 | 2.5 | 7.2 min | 1.3 nM | [11CH3]Nc1ccc(-c2nc3cc(F)ccc3s2)cc1Br
6 | 2.81 | 9.8 | 22.1 min | 3.4 nM | [11CH3]Nc1ccc(-c2nc3cc(F)ccc3s2)cc1Cl
